Measured values reported in article PMC9170026 (Proceedings of the National Academy of Sciences of the …, 2022).
Like-named read-outs stand apart in the source and are kept apart here.

Legend:
[1] = test system: TNF-α–induced IKKβ-mediated NF-κB activation; test: Dual luciferase assay-based screen of quinoxaline analogs; type: cell-based; conditions: relative to parent analog / 13-197
How it was run: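 Dual-luciferase NF-κB reporter screen of quinoxaline analogs against TNF-α–stimulated, IKKβ-mediated NF-κB activation. Two reference compounds, the parent quinoxaline and an allosteric IKKβ inhibitor, served as controls marking the ends of the activity range. n = 4, reported as average ± SEM. P values from a two-tailed Student's t test.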

[2] = test system: NF-κB pathway proteins; test: Western blot of NF-κB pathway proteins in MiaPaCa2 cells, 6 h; type: cell-based, human; conditions: MiaPaCa2, 6h, dose-response
[3] = test system: p-IKKβ; test: p-IKKβ levels in MiaPaCa2 cells; type: cell-based; conditions: Homo sapiens, MIA PaCa-2, read-out: IC50 for reduction of p-IKKβ levels
[4] = test system: T3M4 orthotopic pancreatic tumors; test: T3M4 orthotopic xenograft model; type: in vivo, athymic nude mice; conditions: 40 mg/kg, by mouth
[5] = Metabolic stability in human liver S9 fraction; type: in vitro ADME
[6] = molecular target: T1, IKKβ (Homo sapiens, UniProt O14920); test: KinomeSCAN binding to IKKβ
T1 sequence (O14920 1-756): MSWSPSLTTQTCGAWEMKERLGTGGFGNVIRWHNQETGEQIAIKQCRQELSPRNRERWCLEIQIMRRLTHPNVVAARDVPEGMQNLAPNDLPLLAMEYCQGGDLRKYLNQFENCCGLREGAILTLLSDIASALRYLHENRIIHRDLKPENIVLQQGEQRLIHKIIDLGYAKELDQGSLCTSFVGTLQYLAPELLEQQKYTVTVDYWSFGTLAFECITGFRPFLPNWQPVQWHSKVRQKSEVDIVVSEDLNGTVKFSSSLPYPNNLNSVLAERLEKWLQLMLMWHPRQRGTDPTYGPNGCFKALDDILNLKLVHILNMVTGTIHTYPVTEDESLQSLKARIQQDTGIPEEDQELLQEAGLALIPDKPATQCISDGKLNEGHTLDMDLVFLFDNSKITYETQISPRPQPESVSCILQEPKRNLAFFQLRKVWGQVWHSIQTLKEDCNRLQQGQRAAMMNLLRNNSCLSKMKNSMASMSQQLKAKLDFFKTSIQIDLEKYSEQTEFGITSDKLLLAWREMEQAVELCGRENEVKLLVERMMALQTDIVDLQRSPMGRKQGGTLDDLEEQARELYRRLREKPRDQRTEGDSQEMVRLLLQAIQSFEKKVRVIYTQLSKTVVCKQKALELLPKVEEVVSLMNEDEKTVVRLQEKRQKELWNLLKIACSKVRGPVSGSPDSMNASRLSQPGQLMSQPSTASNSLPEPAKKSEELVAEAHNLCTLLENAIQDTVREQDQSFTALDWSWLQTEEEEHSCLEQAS

[7] = test system: 328 kinase-associated peptides that correspond to 254 kinases; test: KiNativ kinome profiling dose-response in PANC1 lysate; type: binding; conditions: PANC1 cell lysates, 1.25-10 μM
How it was run: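 KiNativ kinome profiling done as a dose-response in PANC1 cells. Test compound was used at 1.25, 2.5, 5, 7.5 and 10 μM. Each kinase inhibited was recorded at each concentration.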

[8] = Oral and intravenous dose pharmacokinetic studies in mice; conditions: mouse, in vivo
[9] = test system: MAP3K1-WT–induced p-IKKβ; test: Western blot of MAP3K1-WT transfected HeLa cells; type: cell-based
[10] = molecular target: T1, IKKβ; test: 10-point dose-response IKKβ kinase activity assay; type: biochemical
[11] = test system: TNF-α–induced MAP3K1-IKKβ–mediated NF-κB activity; test: HeLa luciferase reporter under NF-κB response element; type: cell-based
[12] = test system: TNF-α–induced MAP3K1-IKKβ–mediated NF-κB activation; type: cell-based; conditions: MAP3K1-WT transfected HeLa, TNF-α 20 ng/mL, 6 h
[13] = molecular target: MAP3K12; conditions: cited from earlier work

Cn1cc(-c2cnc3ccc(NC(=O)Nc4ccc(Br)cc4)cc3n2)cn1 [analog 5]
inhibition of TNF-α–induced IKKβ-mediated NF-κB activity (SAR screen) [1]: improved activity

Cn1cc(-c2cnc3ccc(NC(=O)Nc4ccccc4Br)cc3n2)cn1 [analog 13]
inhibition of TNF-α–induced IKKβ-mediated NF-κB activity (SAR screen) [1]: reduced the activity

Cn1cc(-c2cnc3ccc(NC(=O)Nc4ccc(F)c(Br)c4)cc3n2)cn1 [39-100]
Bcl-xL levels [2]: no change in Bcl-xL
IκBα phosphorylation [2]: inhibited IκBα phosphorylation in a dose-dependent manner
IC50 [3]: 2300 ± 200 nM
Ki67 and CD31+ tumor cells vs vehicle [4]: reduced Ki67 and CD31^+ tumor cells
p-IKKβ expression in tumors (IHC) vs vehicle [4]: reduced expression of p-IKKβ
improvement of t1/2 (stability) over 13-197 [5]: ~8 fold
major metabolites ([5]; 2h post-incubation): demethylated, glucuronidated, and sulfated products
in vitro IKKβ binding [6]: did not bind
in vitro IKKβ binding ([6]; listed as IKAM-1): inactive
kinome selectivity [7]: selectively inhibits MAP3K1
improvement in oral bioavailability over 13-197 [8]: ~12 fold
MAP3K1-WT–induced p-IKKβ [9]: inhibited
in vitro IKKβ enzymatic inhibition [10]: inactive
inhibition of TNF-α–induced NF-κB reporter activity [11]: selectively inhibited
inhibition of TNF-α–induced MAP3K1-IKKβ–mediated NF-κB activation [12]: inhibited

Cn1cc(-c2cnc3ccc(NC(=O)Nc4cccc(Br)c4)cc3n2)cn1 [compound 12]
Bcl-xL levels [2]: no change in Bcl-xL
IκBα phosphorylation [2]: inhibited IκBα phosphorylation in a dose-dependent manner
Mcl-1 levels [2]: robust reduction in Mcl-1 levels
inhibition of TNF-α–induced IKKβ-mediated NF-κB activity (SAR screen) [1]: further improved the activity
improvement of t1/2 (stability) over 13-197 [5]: four-fold better

CC(C)n1nc(-c2cnc(N)c(OC(F)(F)F)c2)cc1C1[C@H]2CN(C3COC3)C[C@@H]12 (some centres unmarked) [DLK-In-1]
Ki [13]: 3 nM
